Data taken from ChEMBL document CHEMBL4043302, “Lead Diversification at the Nanomole Scale Using Liver Microsomes and Quantitative Nuclear Magnetic Resonance Spectroscopy: Application to Phosphodiesterase 2 Inhibitors” (J Med Chem, 2018).

Assays:
[1] = Intrinsic clearance in human hepatocytes assessed per million cells at 1 uM after 0.5 to 4 hrs by HPLC-HRMS method; assay type: ADME, cell-based, Hepatocyte; settings: for hepatocyte CLint at 1 µM: human hepatocytes, read-out: CLH; for CLint: hepatocytes, 1 µM
Outline: (§1)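 Compound at 1 µM was dried from d6-DMSO and redissolved in Williams E medium. Pooled human hepatocytes were added at 680000 cells/mL. Samples were quenched in water/CH3CN (2:1) with 2% formic acid and clozapine as internal standard, then analysed by HPLC-HRMS in positive-ion full scan. k came from the slope of ln peak-area ratio versus time; CLint = k / cell concentration. Non-specific binding was not measured.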

[2] = (§2) Apparent permeability across RRCK cells after 1.5 hrs; assay type: ADME, cell-based, Canis lupus familiaris, MDCKII-LE; settings: dog, MDCK
Liver [3] = experiment: Drug level in dog liver microsomes treated with 2-(3,4-dimethoxybenzyl)-7-((2R,3R)-2-hydroxy-6-phenylhexan-3-yl)-5-methylimidazo[1,5-f][1,2,4]triazin-4(3H)-one at 20 uM after 1 hr by UHPLC-UV-HRMS method; assay type: ADME, Canis lupus familiaris, microsome
Outline: (§3)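 Preparative incubation: substrate 20 µM with liver microsomes (2 mg/mL) of the listed species in 0.1 M potassium phosphate, pH 7.5, with MgCl2 3.3 mM and NADPH 1.3 mM. Run at 37°C in a shaking water bath and stopped with an equal volume of CH3CN. Products were fractionated by HPLC and quantified by qNMR in d6-DMSO.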

[4] = Drug level in cynomolgus monkey liver microsomes treated with 5-(Difluoromethyl)-7-(1,3-dimethyl-5-(4-(trifluoromethyl)phenyl)-1H-pyrazol-4-yl)-2-methylimidazo[5,1-f ][1,2,4]triazin-4(3H)-one at 20 uM after 1.5 hrs by UHPLC-UV-HRMS method; assay type: ADME, Macaca fascicularis, microsome; outline: as §3
[5] = Metabolic stability in human hepatocytes at 1 uM after 0.5 to 4 hrs by HPLC-HRMS method; assay type: ADME, cell-based, Hepatocyte; outline: as §1
[6] = Drug level in hamster liver microsomes treated with 7-(1,3-Dimethyl-5-(4-(trifluoromethyl)phenyl)-1H-pyrazol-4-yl)-5-(methoxymethyl)-2-methylimidazol[5,1-f ][1,2,4]triazin-4-(3H)-one at 20 uM after 1 hr by UHPLC-UV-HRMS method; assay type: ADME, microsome; settings: cricetinae; outline: as §3
[7] = target: cGMP-dependent 3',5'-cyclic phosphodiesterase (Homo sapiens, UniProt O00408); experiment: Inhibition of human PDE2A1 using 3',5'-[3H]cGMP as substrate after 30 mins by scintillation proximity assay
[8] = Drug level in hamster liver microsomes treated with 7-(5-(4-Methoxyphenyl)-1,3-dimethyl-1H-pyrazol-4-yl)-2,5-dimethylimidazo[5,1-f ][1,2,4]triazin-4(3H)-one at 20 uM after 1.5 hrs by UHPLC-UV-HRMS method; assay type: ADME, microsome; settings: cricetinae; outline: as §3
[9] = Drug level in rabbit liver microsomes treated with 7-(1,3-Dimethyl-5-(3-methyl-4-(trifluoromethyl)phenyl)-1H-pyrazol-4-yl)-2,5-dimethylimidazo[5,1-f ][1,2,4]triazin-4(3H)-one at 20 uM after 1 hr by UHPLC-UV-HRMS method; assay type: ADME, Oryctolagus cuniculus, microsome
[10] = Drug level in cynomolgus monkey liver microsomes treated with 7-(1,3-Dimethyl-5-(5-(trifluoromethyl)pyridine-2-yl)-1H-pyrazol-4-yl)-2,5-dimethylimidazo[5,1-f ][1,2,4]triazin-4(3H)-one at 20 uM after 1.2 hrs by UHPLC-UV-HRMS method; assay type: ADME, Macaca fascicularis, microsome; outline: as §3
Liver [11] = experiment: Drug level in human liver microsomes treated with 2-(3,4-dimethoxybenzyl)-7-((2S,3R)-2-hydroxy-6-phenylhexan-3-yl)-5-methylimidazo[1,5-f][1,2,4]triazin-4(3H)-one at 20 uM after 1 hr by UHPLC-UV-HRMS method; assay type: ADME, microsome; outline: as §3
Liver [12] = experiment: Drug level in mouse liver microsomes treated with 7-(5-(4-Chlorophenyl)-1,3-dimethyl-1H-pyrazol-4-yl)-2,5-dimethylimidazo[5,1-f ][1,2,4]triazin-4(3H)-one at 20 uM after 1.5 hrs by UHPLC-UV-HRMS method; assay type: ADME, microsome; outline: as §3
MDCKII-LE = experiment: as §2; assay type: ADME, cell-based, Canis lupus familiaris; settings: dog, mdckii-le, 1.5 h

cGMP-dependent 3',5'-cyclic phosphodiesterase, sequence (O00408 whole entry): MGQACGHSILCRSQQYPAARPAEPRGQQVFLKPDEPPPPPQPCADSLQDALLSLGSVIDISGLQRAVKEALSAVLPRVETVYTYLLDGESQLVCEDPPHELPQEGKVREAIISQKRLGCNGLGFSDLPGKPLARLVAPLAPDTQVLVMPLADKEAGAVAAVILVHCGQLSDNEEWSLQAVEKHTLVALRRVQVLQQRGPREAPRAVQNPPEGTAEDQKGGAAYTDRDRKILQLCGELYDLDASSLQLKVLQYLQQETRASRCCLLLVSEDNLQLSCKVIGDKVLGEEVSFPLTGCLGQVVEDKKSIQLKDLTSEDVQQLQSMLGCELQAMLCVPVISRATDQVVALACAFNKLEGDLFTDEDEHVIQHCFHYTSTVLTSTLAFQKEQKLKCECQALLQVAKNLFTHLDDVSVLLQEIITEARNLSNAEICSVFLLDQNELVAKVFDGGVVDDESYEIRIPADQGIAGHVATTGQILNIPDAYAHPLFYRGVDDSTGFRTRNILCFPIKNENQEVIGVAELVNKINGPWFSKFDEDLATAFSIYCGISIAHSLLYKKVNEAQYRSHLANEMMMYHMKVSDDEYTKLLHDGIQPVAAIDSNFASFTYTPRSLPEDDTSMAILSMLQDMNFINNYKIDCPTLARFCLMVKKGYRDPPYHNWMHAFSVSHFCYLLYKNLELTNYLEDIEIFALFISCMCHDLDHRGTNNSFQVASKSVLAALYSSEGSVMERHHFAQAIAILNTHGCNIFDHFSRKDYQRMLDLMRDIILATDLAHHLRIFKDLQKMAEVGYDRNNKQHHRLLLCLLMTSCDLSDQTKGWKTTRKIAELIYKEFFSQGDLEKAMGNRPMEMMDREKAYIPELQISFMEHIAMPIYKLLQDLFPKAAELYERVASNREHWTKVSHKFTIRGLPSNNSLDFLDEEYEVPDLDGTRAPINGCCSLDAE

| hepatocyte CLint at 1 µM [1] [µL/min/1e6 cells] | Papp at 1.5 h [2] [×10⁻⁶ cm/s] | Stability [5] | Compound | other results |
| --- | --- | --- | --- | --- |
| 14 | 2 | – | COc1ccc(Cc2nn3c([C@@H](CCC(O)c4ccccc4)[C@@H](C)O)nc(C)c3c(=O)[nH]2)cc1OC (single isomer, unassigned; diastereomer 1) | Drug metabolism (Liver [3]): Metabolite_Detected |
| 11 | 2.8 | – | COc1ccc(Cc2nn3c([C@@H](CCC(O)c4ccccc4)[C@H](C)O)nc(C)c3c(=O)[nH]2)cc1OC (stereo in doubt) | Drug metabolism (Liver [11]): Metabolite_Detected |
| 4.3 | – | – | COc1ccc(Cc2nn3c([C@@H](C(O)CC(O)c4ccccc4)[C@H](C)O)nc(C)c3c(=O)[nH]2)cc1OC (some centres undefined) | Drug metabolism (Liver [11]): Metabolite_Detected |
| 25 | 11 | – | COc1ccc(Cc2nn3c([C@@H](CCC(=O)c4ccccc4)[C@@H](C)O)nc(C)c3c(=O)[nH]2)cc1OC | Drug metabolism (Liver [3]): Metabolite_Detected |
| 1.9 | 1.1 | – | COc1ccc(-c2[nH]nc(C)c2-c2nc(C)c3c(=O)[nH]c(C)nn23)cn1 | Drug metabolism [8]: Metabolite_Detected |
| 12 | 1.1 | – | COc1ccc(Cc2nn3c([C@@H](CCC(O)c4ccccc4)[C@@H](C)O)nc(C)c3c(=O)[nH]2)cc1O (some centres undefined) | Drug metabolism (Liver [3]): Metabolite_Detected |
| 11 | 19 | – | Cc1nn2c(-c3c(CO)nn(C)c3-c3ccc(Cl)cc3)nc(C)c2c(=O)[nH]1 | Drug metabolism (Liver [12]): Metabolite_Detected |
| 32 | – | – | COc1ccc(Cc2nn3c([C@@H](CCC(=O)c4ccccc4)[C@H](C)O)nc(C)c3c(=O)[nH]2)cc1OC | Drug metabolism (Liver [11]): Metabolite_Detected |
| 13 | 1.2 | – | COc1cc(Cc2nn3c([C@@H](CCC(O)c4ccccc4)[C@@H](C)O)nc(C)c3c(=O)[nH]2)ccc1O (some centres undefined) | Drug metabolism (Liver [3]): Metabolite_Detected |
| 9.6 | 1.2 | – | COc1ccc(Cc2nn3c([C@@H](CCC(O)c4ccccc4)[C@H](C)O)nc(C)c3c(=O)[nH]2)cc1O (some centres undefined) | Drug metabolism (Liver [11]): Metabolite_Detected |
| 2.4 | 0.56 | – | COc1ccc(Cc2nn3c([C@@H](CC(O)C(O)c4ccccc4)[C@@H](C)O)nc(C)c3c(=O)[nH]2)cc1OC (some centres undefined) | Drug metabolism (Liver [3]): Metabolite_Detected |

Continued, molecule first:

| Compound | hepatocyte CLint at 1 µM [1] [µL/min/1e6 cells] | Papp at 1.5 h [2] [×10⁻⁶ cm/s] | Stability [5] | other results |
| --- | --- | --- | --- | --- |
| Cc1nn2c(-c3c(CO)nn(C)c3-c3ccc(C(F)(F)F)cc3)nc(C(F)F)c2c(=O)[nH]1 | 5.5 | 6.3 | – | Drug metabolism [4]: Metabolite_Detected |
| Cc1nn2c(-c3c(CO)nn(C)c3-c3ccc(C(F)(F)F)cc3)nc(CO)c2c(=O)[nH]1 | – | 1 | Stable | Drug metabolism [6]: Metabolite_Detected |
| Cc1nc(-c2cnn3c2CN(CC2CCCC2O)CC3)c2c(=O)[nH]cnn12 (single isomer, unassigned; diastereomer 2) | – | – | – | CLint [1]: 5.8 µL/min/1e6 cells; IC50 [7]: > 2 µM |
| COc1ccc(-c2[nH]nc(C)c2-c2nc(CO)c3c(=O)[nH]c(C)nn23)cn1 | – | < 0.5 | Stable | Drug metabolism [8]: Metabolite_Detected |
| Cc1nn2c(-c3c(C)nn(C)c3-c3ccc(C(F)(F)F)c(CO)c3)nc(CO)c2c(=O)[nH]1 | – | < 0.5 | Stable | Drug metabolism [9]: Metabolite_Detected |
| Cc1nn2c(-c3c(C=O)nn(C)c3-c3ccc(C(F)(F)F)cn3)nc(C)c2c(=O)[nH]1 | 14.7 | 1.2 | – | Drug metabolism [10]: Metabolite_Detected |
| Cc1nn2c(-c3c(CO)nn(C)c3-c3ccc(C(F)(F)F)c(CO)c3)nc(C)c2c(=O)[nH]1 | – | 0.55 | Stable | Drug metabolism [9]: Metabolite_Detected |
| Cc1nn2c(-c3c(C(=O)O)nn(C)c3-c3ccc(C(F)(F)F)c(C)c3)nc(C)c2c(=O)[nH]1 | – | 53 | Stable | Drug metabolism [9]: Metabolite_Detected |
| Cc1nn2c(-c3c(CO)nn(C)c3-c3ccc(C(F)(F)F)c(C)c3)nc(CO)c2c(=O)[nH]1 | – | 1.7 | Stable | Drug metabolism [9]: Metabolite_Detected |
| Cc1nn2c(-c3c(C)n[nH]c3-c3ccc(C(F)(F)F)cc3)nc(CO)c2c(=O)[nH]1 | – | 0.94 | Stable | Drug metabolism [6]: Metabolite_Detected |
| Cc1nn2c(-c3c(C)nn(C)c3-c3ccc(C(F)(F)F)cc3)nc(CO)c2c(=O)[nH]1 | – | 8.3 | Stable | Drug metabolism [6]: Metabolite_Detected; IC50 [7]: 0.0003 µM |
| Cc1nn2c(-c3c(CO)nn(C)c3-c3ccc(C(F)(F)F)cn3)nc(C)c2c(=O)[nH]1 | – | < 0.5 | Stable | Drug metabolism [10]: Metabolite_Detected |
| COCc1nc(-c2c(C)nn(C)c2-c2ccc(C(F)(F)F)cc2)n2c1c(=O)[nH]c(C)[n+]2[O-] | 13 | 7.9 | – | Drug metabolism [6]: Metabolite_Detected |
| Cc1nn2c(-c3c(C)nn(C)c3-c3ccc(Cl)cc3)nc(CO)c2c(=O)[nH]1 | 15 | 4.9 | – | Drug metabolism (Liver [12]): Metabolite_Detected |
| COc1ccc(-c2c(-c3nc(CO)c4c(=O)[nH]c(C)nn34)c(C)nn2C)cn1 | – | 0.76 | Stable | Drug metabolism [8]: Metabolite_Detected |
| COc1ccc(Cc2nn3c([C@@H](CCC(O)c4ccccc4)[C@@H](C)O)nc(C)c3c(=O)[nH]2)cc1OC (stereo in doubt) | – | – | – | CLint [1]: 17 µL/min/1e6 cells; Papp (MDCKII-LE): 2.2 ×10⁻⁶ cm/s |
| Cc1nn2c(-c3c(CO)nn(C)c3-c3ccc(C(F)(F)F)cn3)nc(CO)c2c(=O)[nH]1 | – | 0.54 | Stable | Drug metabolism [10]: Metabolite_Detected |
| Cc1nn2c(-c3c(C)nn(C)c3-c3ccc(C(F)(F)F)cn3)nc(CO)c2c(=O)[nH]1 | – | 1.7 | Stable | Drug metabolism [10]: Metabolite_Detected |
| Cc1nn2c(-c3c(C)nn(C)c3-c3ccc(C(F)(F)F)c(CO)c3)nc(C)c2c(=O)[nH]1 | 3.9 | 3 | – | Drug metabolism [9]: Metabolite_Detected |
| Cc1nn2c(-c3c(C)n[nH]c3-c3ccc(O)nc3)nc(C)c2c(=O)[nH]1 | – | < 0.5 | Stable | Drug metabolism [8]: Metabolite_Detected; IC50 [7]: > 2 µM |
| Cc1nn2c(-c3c(C)n[nH]c3-c3ccc(C(F)(F)F)cc3)nc(C(F)F)c2c(=O)[nH]1 | 6.4 | 10 | – | Drug metabolism [4]: Metabolite_Detected |
| Cc1nn2c(-c3c(C)nn(C)c3-c3ccc(C(F)(F)F)c(C)c3)nc(CO)c2c(=O)[nH]1 | – | 13 | Stable | Drug metabolism [9]: Metabolite_Detected |
| COc1ccc(Cc2nn3c([C@@H](CCC(O)c4ccccc4)[C@H](C)O)nc(C)c3c(=O)[nH]2)cc1OC (single isomer, unassigned; diastereomer 2) | – | – | – | CLint [1]: 14 µL/min/1e6 cells; Papp (MDCKII-LE): 2.2 ×10⁻⁶ cm/s |
